Reference: article PMC10099996 (Chembiochem, 2022)
Values after ≈ are worked out from the molar mass of the structure shown.

Columns and labels:
[1] = system: S. aureus ATCC 29213 (MSSA); assay: MIC determination; type: cell-based; conditions: Table 1; lysogeny broth (LB) supplemented with 0.3 mM ZnSO4; 37 °C, 18 h; visual inspection; median of a minimum of triplicates
Method in brief: (§1)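 Strains from glycerol stocks are grown overnight on blood agar at 37 °C. A single colony goes into TSB and grows at 37 °C to OD600 0.5, then is diluted 100-fold in ZnSO₄-supplemented LB to 10⁶ CFU mL⁻¹. Test compounds are 2-fold serially diluted in the same medium, in triplicate, and mixed with an equal volume of inoculum. Plates are sealed under breathable membranes and incubated 18 h at 37 °C, shaking at 600 rpm. MIC is read visually.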

[2] = system: S. aureus USA300 (MRSA); assay: MIC determination; type: cell-based; conditions: Table 1; lysogeny broth (LB) supplemented with 0.3 mM ZnSO4; 37 °C, 18 h; visual inspection; median of a minimum of triplicates
Method in brief: as §1

[3] = system: E. faecium E980; assay: MIC determination; type: cell-based; conditions: Table 1; lysogeny broth (LB) supplemented with 0.3 mM ZnSO4; 37 °C, 18 h; visual inspection; median of a minimum of triplicates
Method in brief: as §1

[4] = system: S. simulans 22; assay: MIC determination; type: cell-based; conditions: Table 1; lysogeny broth (LB) supplemented with 0.3 mM ZnSO4; 37 °C, 18 h; visual inspection; median of a minimum of triplicates
Method in brief: as §1

[5] = formation in vivo limits systemic applications; cited from earlier work
[6] = degradation product of bacitracin A; cited from earlier work

## CN[C@H](CC(C)C)C(=O)N[C@H]1C(=O)N[C@@H](CC(N)=O)C(=O)N[C@H]2C(=O)N[C@H]3C(=O)N[C@H](C(=O)N[C@H](C(=O)O)c4cc(O)cc(O)c4-c4cc3ccc4O)[C@H](O)c3ccc(c(Cl)c3)Oc3cc2cc(c3O[C@@H]2O[C@H](CO)[C@@H](O)[C@H](O)[C@H]2O[C@H]2C[C@](C)(N)[C@H](O)[C@H](C)O2)Oc2ccc(cc2Cl)[C@H]1O [Vancomycin]
[1]
  MIC S. aureus ATCC 29213 (MSSA): 1 mg/L (≈ 0.69 µM)
[2]
  MIC S. aureus USA300 (MRSA): 2 mg/L (≈ 1.38 µM)
[3]
  MIC E. faecium E980: 0.5 mg/L (≈ 0.345 µM)
[4]
  MIC S. simulans 22: 0.5 mg/L (≈ 0.345 µM)

## bacitracin F
[5]
  nephrotoxicity: nephrotoxic
[6]
  antibiotic activity: inactive
